pIC50: −log10 of the molar value.
Tests used:
Neuron [1] = assay: Inhibition of kainate-induced neurotoxicity in primary rat hippocampal neurons at 10 uM after 24 hrs by LDH assay; type: functional
Method in brief: (§1)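 Hippocampal cultures from embryonic day 18–20 Wistar rats, used after 8 or 9 days in vitro. Compounds added together with 300 µM kainate. Neuronal injury measured 24 h later as LDH release into the medium. Values are IC50 (concentration for 50% inhibition) or percent inhibition at 10 µM.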

Neuron [2] = assay: Inhibition of kainate-induced neurotoxicity in primary rat hippocampal neurons after 24 hrs by LDH assay; type: functional, cell-based; method in brief: as §1
Mus musculus = assay: Anticonvulsant activity in po dosed ICR mouse assessed as protection from maximal electroshock-induced seizure measured after 60 mins post dose; type: functional; conditions: 1 h
Method in brief: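 Compounds given orally to mice; 60 min later corneal electroshock applied (50 mA, 0.2 s, 50 Hz). Protection scored as absence of tonic extension. ED50 calculated by probit method, with 95% confidence intervals.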

[3] = Half life in rat at 1 mg/kg, iv; type: ADME, organism-based; set-up: dose 1 mg/kg, route intravenous; conditions: in vivo
[4] = Volume of distribution at steady state in rat at 1 mg/kg, iv; type: ADME, organism-based; set-up: dose 1 mg/kg, route intravenous; conditions: in vivo, read-out: Vdss
[5] = AUC(infinity) in rat at 1 mg/kg, iv; type: ADME, organism-based; set-up: time infinity, dose 1 mg/kg, route intravenous; conditions: plasma
[6] = Half life in rat at 1 mg/kg, po; type: ADME, organism-based; set-up: dose 1 mg/kg, route oral; conditions: in vivo
[7] = Tmax in rat at 1 mg/kg, po; type: ADME, organism-based; set-up: dose 1 mg/kg, route oral; conditions: in vivo
[8] = Total clearance in rat at 1 mg/kg, iv; type: ADME, organism-based; set-up: dose 1 mg/kg, route intravenous; conditions: in vivo
[9] = AUC(infinity) in rat at 1 mg/kg, po; type: ADME, organism-based; set-up: time infinity, dose 1 mg/kg, route oral; conditions: plasma
[10] = Cmax in rat at 1 mg/kg, po; type: ADME, organism-based; set-up: dose 1 mg/kg, route oral; conditions: in vivo
[11] = Oral bioavailability in rat at 1 mg/kg; type: ADME, organism-based; conditions: in vivo

SMILES | inhibition at 10 µM (Neuron [1]) [%] | pIC50 (Neuron [2]) | also measured
CN(c1ccccc1)c1nc(=O)c2cccnc2s1 | 43 | – | –
CN(c1cccnc1)c1nc(=O)c2cccnc2s1 | 18 | – | –
CN(c1nc(=O)c2cccnc2s1)C1CCCCC1 | 16 | – | –
Cc1ccccc1N(C)c1nc(=O)c2cccnc2s1 | 4 | – | –
Cc1ccc(N(C)c2nc(=O)c3cccnc3s2)cc1 | – | 5.00 | –
CN(c1ccc(F)cc1)c1nc(=O)c2cccnc2s1 | – | 5.14 | ED50 (Mus musculus): 15.3 mg/kg
CN(c1ccc(Cl)cc1)c1nc(=O)c2cccnc2s1 | – | 5.70 | ED50 (Mus musculus): 7.4 mg/kg; half-life [3]: 26.4 min; Vd [4]: 1.18 L/kg; AUC(0-inf) [5]: 542 ng·h/mL; half-life [6]: 34.8 min; Tmax [7]: 15 min; clearance [8]: 30.8 mL/min/kg; AUC(0-inf) [9]: 472 ng·h/mL; Cmax [10]: 425 ng/mL; bioavailability [11]: 87.1%
CN(c1ccc(Br)cc1)c1nc(=O)c2cccnc2s1 | – | 6.00 | ED50 (Mus musculus): 23.1 mg/kg
CN(c1ccc(C(F)(F)F)cc1)c1nc(=O)c2cccnc2s1 | – | 5.70 | –
COc1ccc(N(C)c2nc(=O)c3cccnc3s2)cc1 | – | 5.47 | –
CN(c1ccc(OC(F)(F)F)cc1)c1nc(=O)c2cccnc2s1 | – | 5.68 | ED50 (Mus musculus): 25.2 mg/kg
CN(c1ccc([N+](=O)[O-])cc1)c1nc(=O)c2cccnc2s1 | 38 | – | –
CN(c1ccc(N)cc1)c1nc(=O)c2cccnc2s1 | 19 | – | –
CCOC(=O)c1ccc(N(C)c2nc(=O)c3cccnc3s2)cc1 | 29 | – | –
CN(c1ccc(C(=O)O)cc1)c1nc(=O)c2cccnc2s1 | 0 | – | –
CN(c1ccc(C2CCCCC2)cc1)c1nc(=O)c2cccnc2s1 | 29 | – | –
CN(c1ccc2c(c1)CCC2)c1nc(=O)c2cccnc2s1 | – | 5.89 | –

SMILES | inhibition at 10 µM (Neuron [1]) [%] | pIC50 (Neuron [2]) | also measured
CN(c1ccc2sccc2c1)c1nc(=O)c2cccnc2s1 | – | 6.40 | –
CCN(c1cccc(OC)c1)c1nc(=O)c2cccnc2s1 | – | 5.42 | –
CCN(c1ccc(OC)cc1)c1nc(=O)c2cccnc2s1 | – | 5.55 | –
CCN(c1ccc(OC)c(OC)c1)c1nc(=O)c2cccnc2s1 | 25 | – | –
CCN(c1ccc2c(c1)OCO2)c1nc(=O)c2cccnc2s1 | – | 6.40 | ED50 (Mus musculus): 38.9 mg/kg
CCN(c1ccc2c(c1)OCCO2)c1nc(=O)c2cccnc2s1 | – | 6.22 | –
CN(c1ccc(Cl)cc1)c1nc(=O)c2ccccc2s1 | – | 5.19 | –
CN(c1ccc(Cl)cc1)c1nc(=O)c2sccc2s1 | – | 5.27 | –
CN(c1ccc(Cl)cc1)c1nc(=O)c2ccncc2s1 | 4 | – | –
CN(c1ccc(Cl)cc1)c1nc(=O)c2cnccc2s1 | 2 | – | –
Cc1ccc2c(=O)nc(N(C)c3ccc(Cl)cc3)sc2n1 | 0 | – | –
CN(c1ccc(Cl)cc1)c1nc(=O)c2ccccc2o1 | 28 | – | –
Cl.O=c1[nH]c2cc(-n3ccnc3)c([N+](=O)[O-])cc2[nH]c1=O | – | – | ED50 (Mus musculus): > 100 mg/kg
C=CCN(c1ccc(C)cc1)c1nc(=O)c2cccnc2s1 | – | 5.05 | –
CN(Cc1ccccc1)c1nc(=O)c2cccnc2s1 | 0 | – | –
CN(c1ccsc1)c1nc(=O)c2cccnc2s1 | 28 | – | –
CC(=O)N1N=C(c2ccc(N)cc2)c2cc3c(cc2C[C@H]1C)OCO3 [TALAMPANEL] | – | 5.22 | ED50 (Mus musculus): 4.2 mg/kg
